Where two headings read alike, the source gives them in different places.
Key:
Recombinant GGTase I = Recombinant GGTase I (Rattus norvegicus, UniProt P53610+Q04631); experiment: GGTase I enzyme assay; assay type: biochemical
How it was run: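 Recombinant GGTase I activity measured by a modified Temple et al. method, with dansyl-peptide substrates (dansyl-GCVLS and dansyl-GCVLL listed for the FTase/GGTase I assays); fluorescence change followed over time on a microplate reader. Test compound run in duplicate at multiple concentrations, three independent experiments; IC50 obtained from concentration-response curves.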

RPMI-8226 myeloma cells [1] = experiment: H-Ras immunoblot; assay type: cell-based; conditions: RPMI-8226 cells, 48 h
Recombinant FTase = Recombinant FTase (Rattus norvegicus, UniProt Q02293+Q04631); experiment: FTase enzyme assay; assay type: biochemical; conditions: for FTase inhibitory activity: concentrations as high as 100 μM, data not shown
Chain of Recombinant FTase (Q02293 whole entry, one chain of several): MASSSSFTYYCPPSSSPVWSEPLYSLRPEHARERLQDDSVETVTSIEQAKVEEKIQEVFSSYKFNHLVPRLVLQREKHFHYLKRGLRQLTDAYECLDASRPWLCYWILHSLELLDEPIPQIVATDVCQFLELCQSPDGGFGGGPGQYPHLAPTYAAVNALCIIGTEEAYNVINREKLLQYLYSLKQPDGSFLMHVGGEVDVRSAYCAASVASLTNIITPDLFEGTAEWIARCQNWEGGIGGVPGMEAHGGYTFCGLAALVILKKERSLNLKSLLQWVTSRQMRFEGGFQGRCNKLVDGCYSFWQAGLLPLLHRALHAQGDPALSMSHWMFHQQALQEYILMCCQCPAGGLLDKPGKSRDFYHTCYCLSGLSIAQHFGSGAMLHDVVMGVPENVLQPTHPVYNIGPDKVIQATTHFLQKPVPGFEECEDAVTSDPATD

RPMI-8226 myeloma cells [2] = experiment: Cellular assays: Rap1a immunoblot and intracellular lambda light chain ELISA; assay type: cell-based
[3] = concentrations as high as 100 μM, data not shown

Chain of Recombinant GGTase I (P53610 whole entry, one chain of several): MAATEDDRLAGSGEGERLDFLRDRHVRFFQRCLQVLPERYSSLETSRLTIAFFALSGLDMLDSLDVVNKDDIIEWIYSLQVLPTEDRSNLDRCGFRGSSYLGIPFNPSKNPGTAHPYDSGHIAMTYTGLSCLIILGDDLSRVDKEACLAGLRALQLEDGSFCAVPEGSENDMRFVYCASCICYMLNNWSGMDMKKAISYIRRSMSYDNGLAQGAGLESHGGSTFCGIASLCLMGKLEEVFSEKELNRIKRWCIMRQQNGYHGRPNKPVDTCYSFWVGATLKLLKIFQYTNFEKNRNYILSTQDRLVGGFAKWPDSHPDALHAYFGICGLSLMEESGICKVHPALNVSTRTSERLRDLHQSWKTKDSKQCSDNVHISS

Compound | Effect on H-Ras farnesylation (prenylation) (RPMI-8226 myeloma cells [1]) | GGTase I inhibitory activity (Recombinant GGTase I; [3]) | FTase inhibitory activity (Recombinant FTase) | further results
CC(C)=CCC/C(C)=C/C(=O)NCCC(P(=O)([O-])[O-])P(=O)([O-])[O-].[Na+].[Na+].[Na+].[Na+] [Compound 2b, Disodium (1-[bis(sodiooxy)phosphoryl]-3-[(2E)-3,7-dimethylocta-2,6-dienamido]propyl)phosphonate] | disrupted H-Ras farnesylation | – | – | GGTase I inhibitory activity (Recombinant GGTase I): no inhibitory activity
CC(C)=CCC/C(C)=C\C(=O)NCCC(P(=O)(O)O)P(=O)(O)O [Compound 2c] | – | – | – | inhibition at 100 µM (Recombinant FTase; read-out: FTase inhibitory activity): < 30%
CC(C)=CCC[C@H](C)CC(=O)NCCC(P(=O)([O-])[O-])P(=O)([O-])[O-].[Na+].[Na+].[Na+].[Na+] [Compound 2d, Disodium (1-[bis(sodiooxy)phosphoryl]-3-[(3S)-3,7-dimethyloct-6-enamido]propyl)phosphonate] | None of these compounds (2g, 2h, 2i, 2e, 2d) disrupted H-Ras farnesylation | no inhibitory activity was observed | no inhibitory activity was observed | –
CC(C)=CCC[C@@H](C)CC(=O)NCCC(P(=O)([O-])[O-])P(=O)([O-])[O-].[Na+].[Na+].[Na+].[Na+] [Compound 2e, Disodium (1-[bis(sodiooxy)phosphoryl]-3-[(3R)-3,7-dimethyloct-6-enamido]propyl)phosphonate] | None of these compounds (2g, 2h, 2i, 2e, 2d) disrupted H-Ras farnesylation | no inhibitory activity was observed | no inhibitory activity was observed | Fold more potent than S-isomer 2d (RPMI-8226 myeloma cells [2]; cellular assays): 10 fold
CC(C)=CCC/C(C)=C\CC(=O)NCCC(P(=O)([O-])[O-])P(=O)([O-])[O-].[Na+].[Na+].[Na+].[Na+] [Compound 2g, Disodium (1-[bis(sodiooxy)phosphoryl]-3-[(3Z)-4,8-dimethylnona-3,7-dienamido]propyl)phosphonate] | None of these compounds (2g, 2h, 2i, 2e, 2d) disrupted H-Ras farnesylation | no inhibitory activity was observed | no inhibitory activity was observed | Fold increase in GGDPS inhibitor activity with respect to 2c (RPMI-8226 myeloma cells [2]; Figure 3B, Rap1a immunoblot): 10 fold
CC(C)=CCC/C(C)=C/CCC(=O)NCCC(P(=O)([O-])[O-])P(=O)([O-])[O-].[Na+].[Na+].[Na+].[Na+] [Compound 2h, Disodium (1-[bis(sodiooxy)phosphoryl]-3-[(4E)-5,9-dimethyldeca-4,8-dienamido]propyl)phosphonate] | None of these compounds (2g, 2h, 2i, 2e, 2d) disrupted H-Ras farnesylation | no inhibitory activity was observed | no inhibitory activity was observed | –
CC(C)=CCC/C(C)=C\CCC(=O)NCCC(P(=O)([O-])[O-])P(=O)([O-])[O-].[Na+].[Na+].[Na+].[Na+] [Compound 2i, Disodium (1-[bis(sodiooxy)phosphoryl]-3-[(4Z)-5,9-dimethyldeca-4,8-dienamido]propyl)phosphonate] | None of these compounds (2g, 2h, 2i, 2e, 2d) disrupted H-Ras farnesylation | no inhibitory activity was observed | no inhibitory activity was observed | Times less potent than triazole 1 (RPMI-8226 myeloma cells [2]; by LEC): approximately 17 times
CC(C)=CCCC(=O)NCCC(P(=O)([O-])[O-])P(=O)([O-])[O-].[Na+].[Na+].[Na+].[Na+] [Compound 2j, Disodium (1-[bis(sodiooxy)phosphoryl]-3-(5-methylhex-4-enamido)propyl)phosphonate] | lack of effect | – | – | –
